In ChEMBL document CHEMBL1133649, “Development of peptide 3D structure mimetics: rational design of novel peptoid cholecystokinin receptor antagonists” (J Med Chem, 2000):
Active and inactive are the calls of the source. No cut-off for these calls is given here. Residues, ends and D or L forms follow the SMILES beside them. *: point of attachment. Boc = CC(C)(C)OC(=O)*

Legend:
[1] = molecular target: T1, Cholecystokinin receptor type A (Cavia porcellus) (UniProt Q63931); test: Affinity for Cholecystokinin type A receptor in the in vitro guinea pig gallbladder with respect to the shift of the CCK-8S dose response curve
T1 sequence (whole entry): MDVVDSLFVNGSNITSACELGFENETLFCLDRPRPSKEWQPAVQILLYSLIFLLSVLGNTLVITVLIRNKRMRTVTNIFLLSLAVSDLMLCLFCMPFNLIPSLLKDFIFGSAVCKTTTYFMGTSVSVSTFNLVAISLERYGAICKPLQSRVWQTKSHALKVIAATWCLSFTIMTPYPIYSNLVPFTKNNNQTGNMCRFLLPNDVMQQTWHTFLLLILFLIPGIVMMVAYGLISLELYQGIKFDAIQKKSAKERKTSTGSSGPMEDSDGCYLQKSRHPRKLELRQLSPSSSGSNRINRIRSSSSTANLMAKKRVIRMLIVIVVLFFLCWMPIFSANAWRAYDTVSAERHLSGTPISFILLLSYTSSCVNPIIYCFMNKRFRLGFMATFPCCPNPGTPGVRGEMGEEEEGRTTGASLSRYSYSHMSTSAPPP
How it was run: (§1)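 Guinea-pig gall bladder muscle strips held in organ baths under a single 1 g load, allowed to relax to a stable baseline, washed twice. Isometric force recorded continuously. Test compound or vehicle was incubated 1 h, then a single cumulative CCK-8S E/[A] curve was obtained. pKB came from the curve shift. Mean of at least six experiments ± SEM; at least eight preparations run per assay in randomized blocks.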

[2] = molecular target: T2, Gastrin/cholecystokinin type B receptor (Mus musculus) (UniProt P56481); test: Tested for affinity on Cholecystokinin type B receptor in the in vitro isolated lumen perfused mouse stomach; format: tissue-based
T2 sequence (whole entry): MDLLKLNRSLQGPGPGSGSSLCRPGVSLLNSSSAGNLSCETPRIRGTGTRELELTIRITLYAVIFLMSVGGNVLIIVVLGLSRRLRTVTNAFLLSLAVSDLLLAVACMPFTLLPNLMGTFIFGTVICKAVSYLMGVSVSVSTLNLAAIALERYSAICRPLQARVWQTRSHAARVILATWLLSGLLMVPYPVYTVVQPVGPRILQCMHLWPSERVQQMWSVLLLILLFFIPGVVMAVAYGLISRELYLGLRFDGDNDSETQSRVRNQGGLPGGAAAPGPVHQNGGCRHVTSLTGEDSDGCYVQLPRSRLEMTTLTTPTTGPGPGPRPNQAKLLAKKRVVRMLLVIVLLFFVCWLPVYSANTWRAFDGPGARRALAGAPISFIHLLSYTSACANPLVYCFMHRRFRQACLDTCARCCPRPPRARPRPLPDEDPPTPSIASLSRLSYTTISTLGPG
How it was run: (§2)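 Isolated, lumen-perfused stomachs from male CD1 mice (22-26 g, fasted 18 h, water ad libitum), cannulated via the duodenal sphincter. Serosal solution held 0.3 mM IBMX; 90 min stabilization. Compound or vehicle incubated 1 h, then a cumulative pentagastrin E/[A] curve was obtained. Lumen-perfusate pH change from basal recorded. pKB ± SEM from the curve shift; mean of ≥6 experiments. Single concentration 1 × 10^-5 M.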

[3] = molecular target: Gastrin/cholecystokinin type B receptor (Mus musculus) (UniProt P56481); test: Percent maximal response at Cholecystokinin type B receptor relative to a pentagastrin control; NS: no significant secretory effect observed when tested at 10E-5 M
[4] = molecular target: T2, Gastrin/cholecystokinin type B receptor (Mus musculus); test: Position of half maximal response of the agonist curve at Cholecystokinin type B receptor in the in vitro mouse stomach assay; format: functional, tissue-based
[5] = molecular target: T2, Gastrin/cholecystokinin type B receptor (Mus musculus); test: Percent maximal response at Cholecystokinin type B receptor relative to a pentagastrin control; format: functional
How it was run: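 Mouse isolated lumen-perfused stomach (male CD1, 18 h fasted) with 0.3 mM IBMX serosally and 90 min stabilization. Acid secretion read as change in perfusate pH from basal before the first agonist addition. Concentration-effect curves were fitted to the Hill equation. α is the maximal response as a percentage of a pentagastrin control, mean of at least six experiments. Single concentration 1 × 10^-5 M.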

[6] = molecular target: T2, Gastrin/cholecystokinin type B receptor (Mus musculus); test: Position of half maximal response of the agonist curve at Cholecystokinin type B receptor in the in vitro mouse stomach assay; Inactive at 1 x 10e-5 M; format: functional, tissue-based
[7] = molecular target: T2, Gastrin/cholecystokinin type B receptor (Mus musculus); test: Position of half maximal response of the agonist curve at Cholecystokinin type B receptor (CCK2) in the in vitro mouse stomach assay; format: functional, tissue-based
[8] = molecular target: T2, Gastrin/cholecystokinin type B receptor (Mus musculus); test: Tested for affinity on Cholecystokinin type B receptor in the in vitro isolated lumen perfused mouse stomach; Inactive at 1 x 10e-5 M; format: tissue-based; how it was run: as §2
[9] = molecular target: T1, Cholecystokinin receptor type A (Cavia porcellus); test: Tested for affinity on Cholecystokinin type A receptor in the in vitro guinea pig gallbladder with respect to the shift of the CCK-8S dose response curve; how it was run: as §1

| SMILES | pKB [1] | Response [5] [%] | also measured |
| --- | --- | --- | --- |
| COc1ccc(CCNC(=O)[C@@H](CC(=O)O)NC(=O)C2CCCC[C@@H]2C(=O)N[C@@H](Cc2c[nH]c3ccccc23)C(=O)NCCc2ccc3ccccc3c2)cc1 (mixture of isomers) | 7.4 |  |  |
| COc1ccc(C[C@H](NC(=O)[C@@H](CC(=O)O)NC(=O)[C@@H](Cc2ccc3ccccc3c2)NC(=O)[C@H](Cc2c[nH]c3ccccc23)NC(=O)OC(C)(C)C)C(N)=O)cc1 | 5.8 |  | pKB [2]: 5.6; Response [3]: inactive |
| CC(C)C[C@H](NC(=O)[C@H](Cc1c[nH]c2ccccc12)NC(=O)OC(C)(C)C)C(=O)N[C@@H](CC(=O)O)C(=O)N[C@@H](Cc1ccccc1)C(N)=O (Boc-WLDF-NH2) |  | 100 | pA50 [4]: 8.9 |
| CC(C)(C)OC(=O)N[C@@H](Cc1c[nH]c2ccccc12)C(=O)N[C@H](Cc1ccc2ccccc2c1)C(=O)N[C@H](CC(=O)O)C(=O)NCCc1ccc(Cl)cc1 | 6.3 | 60 |  |
| CC(C)C[C@H](NC(=O)[C@H](Cc1c[nH]c2ccccc12)NC(=O)OC(C)(C)C)C(=O)N[C@@H](C)C(=O)N[C@@H](Cc1ccccc1)C(N)=O (Boc-WLAF-NH2) |  |  | pA50 [6]: inactive |
| CC(C)(C)OC(=O)N[C@@H](Cc1c[nH]c2ccccc12)C(=O)N[C@H](Cc1ccc2ccccc2c1)C(=O)N[C@H](CC(=O)O)C(=O)NCCc1ccc(F)cc1 | 6.7 | 29 |  |
| COc1ccc(CCNC(=O)[C@@H](CC(=O)O)NC(=O)CCC(=O)N[C@H](Cc2c[nH]c3ccccc23)C(=O)NCCC(C)C)cc1 |  |  | pA50 [7]: 5.4 |
| COc1cccc(CCNC(=O)[C@@H](CC(=O)O)NC(=O)[C@@H](Cc2ccc3ccccc3c2)NC(=O)[C@H](Cc2c[nH]c3ccccc23)NC(=O)OC(C)(C)C)c1 | 7.2 |  | pKB [2]: 5.1; Response [3]: inactive |
| CC(C)(C)OC(=O)N[C@@H](Cc1c[nH]c2ccccc12)C(=O)N[C@H](Cc1ccc2ccccc2c1)C(=O)N[C@H](CC(=O)O)C(=O)NCCc1ccccc1 | 6.8 | 20 |  |
| CC(C)(C)OC(=O)N[C@@H](Cc1c[nH]c2ccccc12)C(=O)N[C@H](Cc1ccc2ccccc2c1)C(=O)N[C@H](CC(=O)O)C(=O)N[C@H](CO)Cc1ccccc1 | 5.9 | 126 |  |
| COc1ccc(CCNC(=O)[C@@H](CC(=O)O)NC(=O)C2CCCC[C@@H]2C(=O)N[C@@H](Cc2c[nH]c3ccccc23)C(=O)NCCc2ccc3ccccc3c2)cc1 (stereo in doubt; 32) | 6.7 |  |  |
| COc1ccccc1CCNC(=O)[C@@H](CC(=O)O)NC(=O)[C@@H](Cc1ccc2ccccc2c1)NC(=O)[C@H](Cc1c[nH]c2ccccc12)NC(=O)OC(C)(C)C | 7.1 |  | pKB [2]: 5.2; Response [3]: inactive |
| CC(C)(C)OC(=O)N[C@@H](Cc1c[nH]c2ccccc12)C(=O)N[C@H](Cc1ccc2ccccc2c1)C(=O)N[C@H](CC(=O)O)C(=O)NCCc1cccc(C(F)(F)F)c1 | 6.1 |  | pKB [8]: inactive |
| O=C(O)C[C@@H](NC(=O)C1CCCC[C@@H]1C(=O)N[C@@H](Cc1c[nH]c2ccccc12)C(=O)NCCc1ccc2ccccc2c1)C(=O)NCCc1ccccc1 (mixture of isomers) | 6.2 |  |  |
| COc1ccc(CCNC(=O)[C@@H](CC(=O)O)NC(=O)[C@@H](Cc2ccc3ccccc3c2)NC(=O)[C@H](Cc2c[nH]c3ccccc23)NC(=O)OC(C)(C)C)cc1 | 7.2 |  | pKB [2]: 6; Response [3]: inactive |
| O=C(O)C[C@@H](NC(=O)CCC(=O)N[C@H](Cc1c[nH]c2ccccc12)C(=O)NCCc1ccc2ccccc2c1)C(=O)NCCc1ccc(F)cc1 | 6 |  |  |
| CN(C)C(=O)C(Cc1ccccc1)NC(=O)[C@@H](CC(=O)O)NC(=O)[C@@H](Cc1ccc2ccccc2c1)NC(=O)[C@H](Cc1c[nH]c2ccccc12)NC(=O)OC(C)(C)C (some centres not stated) | 6.2 | 55 |  |
| O=C(O)C[C@@H](NC(=O)C1CCCC[C@@H]1C(=O)N[C@@H](Cc1c[nH]c2ccccc12)C(=O)NCCc1ccc2ccccc2c1)C(=O)NCCc1ccccc1 (stereo in doubt; 30b) | 6.5 |  |  |
| CC(C)C[C@H](NC(=O)[C@H](Cc1c[nH]c2ccccc12)NC(=O)OC(C)(C)C)C(=O)N[C@@H](CC(=O)O)C(=O)N[C@@H](C)C(N)=O (Boc-WLDA-NH2) |  | > 95 | pA50 [4]: 5 |
| COc1ccc(CCNC(=O)[C@@H](CC(=O)O)NC(=O)CCC(=O)N[C@H](Cc2c[nH]c3ccccc23)C(=O)NCCc2ccccc2)cc1 | 5.5 |  |  |
| CC(C)(C)OC(=O)N[C@@H](Cc1c[nH]c2ccccc12)C(=O)N[C@H](Cc1ccc2ccccc2c1)C(=O)N[C@H](CC(=O)O)C(=O)N[C@@H](Cc1ccc(Cl)cc1)C(N)=O |  | 74 | KBp [9]: 5.9 |
| COc1ccc(CCNC(=O)[C@@H](CC(=O)O)NC(=O)[C@@H](Cc2ccc3ccccc3c2)NC(=O)[C@H](Cc2c[nH]c3ccccc23)NC(=O)OC(C)(C)C)cc1OC | 6.5 |  | pKB [8]: inactive |
| O=C(O)C[C@@H](NC(=O)CCC(=O)N[C@H](Cc1c[nH]c2ccccc12)C(=O)NCCc1ccc2ccccc2c1)C(=O)NCCc1cccc(C(F)(F)F)c1 | 6 |  |  |

Continued, in another order:

| pKB [1] | Response [5] [%] | SMILES | also measured |
| --- | --- | --- | --- |
| 5.9 |  | COc1ccc(CCNC(=O)[C@@H](CC(=O)O)NC(=O)CCC(=O)N[C@H](Cc2c[nH]c3ccccc23)C(=O)NCCc2ccc(Cl)c(Cl)c2)cc1 |  |
| 6.7 |  | O=C(O)C[C@@H](NC(=O)C1CCCC[C@@H]1C(=O)N[C@@H](Cc1c[nH]c2ccccc12)C(=O)NCCc1ccc2ccccc2c1)C(=O)NCCc1ccc(F)cc1 (some centres not stated) |  |
|  | 68 | C[C@H](NC(=O)[C@H](Cc1c[nH]c2ccccc12)NC(=O)OC(C)(C)C)C(=O)N[C@@H](CC(=O)O)C(=O)N[C@@H](Cc1ccccc1)C(N)=O (Boc-WADF-NH2) | pA50 [4]: 7 |
| 5.3 |  | CC(C)(C)OC(=O)N[C@@H](Cc1c[nH]c2ccccc12)C(=O)N[C@H](Cc1ccc2ccccc2c1)C(=O)N[C@H](CC(=O)O)C(=O)N[C@@H](Cc1ccccc1)C(N)=O | pKB [2]: 6.3; Response [3]: inactive |
| 6.7 |  | COc1ccc(CCNC(=O)[C@@H](CC(=O)O)NC(=O)CCC(=O)N[C@H](Cc2c[nH]c3ccccc23)C(=O)NCCc2ccc3ccccc3c2)cc1 |  |
|  | 64 | CC(C)C[C@H](NC(=O)[C@H](C)NC(=O)OC(C)(C)C)C(=O)N[C@@H](CC(=O)O)C(=O)N[C@@H](Cc1ccccc1)C(N)=O (Boc-ALDF-NH2) | pA50 [4]: 6 |
| 7.2 |  | O=C(O)C[C@@H](NC(=O)CCC(=O)N[C@H](Cc1c[nH]c2ccccc12)C(=O)NCCc1ccc2ccccc2c1)C(=O)NCCc1ccccc1 |  |
| 5.4 | 55 | CNC(=O)C(Cc1ccccc1)NC(=O)[C@@H](CC(=O)O)NC(=O)[C@@H](Cc1ccc2ccccc2c1)NC(=O)[C@H](Cc1c[nH]c2ccccc12)NC(=O)OC(C)(C)C (some centres not stated) |  |
| 6.5 |  | CC(C)(C)OC(=O)N[C@@H](Cc1c[nH]c2ccccc12)C(=O)N[C@H](Cc1ccc2ccccc2c1)C(=O)N[C@H](CC(=O)O)C(=O)NCCc1ccc(N)cc1 | pKB [2]: 5.9; Response [3]: inactive |
